pIC50: −log10 of the molar value.
Assays:
[1] = test system: Canis familiaris; assay: Antidiabetic activity in Beagle dog assessed as urinary glucose excretion at 0.03 mg/kg, po administered 1 hr prior to glucose challenge measured after 1 to 24 hrs relative to dapagliflozin; format: functional, Canis lupus familiaris, Urine
In short: (§1)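 Overnight-fasted beagle dogs, n = 3 per group, given 0.03 mg/kg orally by gavage in 10% PEG400; vehicle controls received 10% PEG400. Oral glucose (2 g/kg, 5 mL/kg) given 1 h post-dose. Urine collected in metabolic cages at 0–8 and 8–24 h, glucose read on a biochemistry analyzer. Expressed as % of reference positive control; mean ± SD.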

[2] = test system: Canis familiaris; assay: Antidiabetic activity in Beagle dog assessed as urinary glucose excretion at 0.03 mg/kg, po administered 1 hr prior to glucose challenge measured after 8 to 24 hrs relative to dapagliflozin; format: functional, Canis lupus familiaris, Urine
In short: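 Overnight-fasted beagle dogs, n = 3 per group, given 0.03 mg/kg orally by gavage in 10% PEG400; vehicle controls received 10% PEG400. Oral glucose (2 g/kg, 5 mL/kg) given 1 h post-dose. Expressed as % of reference positive control; mean ± SD.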

[3] = test system: Canis familiaris; assay: Antidiabetic activity in Beagle dog assessed as urinary glucose excretion at 0.03 mg/kg, po administered 1 hr prior to glucose challenge measured after 1 to 8 hrs relative to dapagliflozin; format: functional, Canis lupus familiaris, Urine; in short: as §1
[4] = test system: Rattus norvegicus; assay: Antidiabetic activity in Sprague-Dawley rat assessed as urinary glucose excretion at 1 mg/kg, po administered 1 hr prior to glucose challenge measured after 1 to 24 hrs relative to dapagliflozin; format: functional, Urine
In short: (§2)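 Overnight-fasted Sprague-Dawley rats, n = 3 per group, dosed 1 mg/kg by oral gavage in 30% PEG400; controls received vehicle. Oral glucose (2 g/kg, 10 mL/kg) given 1 h post-dose. Urine collected in metabolic cages at 0–4 and 4–24 h, glucose measured on a biochemistry analyzer. Expressed as % of reference positive control; mean ± SD.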

[5] = test system: Rattus norvegicus; assay: Antidiabetic activity in Sprague-Dawley rat assessed as urinary glucose excretion at 1 mg/kg, po administered 1 hr prior to glucose challenge measured after 4 to 24 hrs relative to dapagliflozin; format: functional, Urine; in short: as §2
[6] = test system: Rattus norvegicus; assay: Antidiabetic activity in Sprague-Dawley rat assessed as urinary glucose excretion at 1 mg/kg, po administered 1 hr prior to glucose challenge measured after 1 to 4 hrs relative to dapagliflozin; format: functional, Urine; in short: as §2
[7] = AUC (0 to infinity) in Sprague-Dawley rat at 3 mg/kg, po by LC-MS/MS analysis; format: ADME, organism-based; parameters: time infinity, dose 3 mg/kg, route oral; settings: plasma
In short: (§3)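 Male Sprague-Dawley rats, n = 4 per group, overnight-fasted. Oral gavage of 3 or 1 mg/kg in 30% PEG400; i.v. arm at 1 mg/kg. Orbital plexus blood taken under ether at 0.083–24 h; plasma deproteinized and assayed by LC-MS/MS. Noncompartmental parameters derived; mean ± SD reported.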

[8] = Drug metabolism in Sprague-Dawley rat assessed as compound remaining at 50 mg/kg, po after 5 days by HPLC analysis; format: ADME, organism-based; parameters: dose 50 mg/kg, route oral; settings: in vivo, read-out: Drug metabolism
[9] = test system: Rattus norvegicus; assay: Antidiabetic activity in Sprague-Dawley rat assessed as reduction in blood glucose AUC at 10 mg/kg, po administered 1 hr prior to glucose challenge measured after 60 to 120 mins by oral glucose tolerance test relative to control; format: functional; parameters: scale not given: the % may be the effect or the level left
In short: (§4)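 Overnight-fasted male Sprague-Dawley rats, n = 5 per group, dosed orally at 0.1, 0.3, 1, 3 or 10 mg/kg in 30% PEG400 1 h before oral glucose challenge (20%, 2 g/kg). Blood glucose measured by glucometer from −60 to 120 min.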

[10] = test system: Rattus norvegicus; assay: Antidiabetic activity in Sprague-Dawley rat assessed as reduction in blood glucose AUC at 3 mg/kg, po administered 1 hr prior to glucose challenge measured after 60 to 120 mins by oral glucose tolerance test relative to control; format: functional; parameters: scale not given: the % may be the effect or the level left; in short: as §4
[11] = test system: Rattus norvegicus; assay: Antidiabetic activity in Sprague-Dawley rat assessed as reduction in blood glucose AUC at 1 mg/kg, po administered 1 hr prior to glucose challenge measured after 60 to 120 mins by oral glucose tolerance test relative to control; format: functional; parameters: scale not given: the % may be the effect or the level left; in short: as §4
[12] = test system: Rattus norvegicus; assay: Antidiabetic activity in Sprague-Dawley rat assessed as reduction in blood glucose AUC at 0.3 mg/kg, po administered 1 hr prior to glucose challenge measured after 60 to 120 mins by oral glucose tolerance test relative to control; format: functional; parameters: scale not given: the % may be the effect or the level left; in short: as §4
[13] = test system: Rattus norvegicus; assay: Antidiabetic activity in Sprague-Dawley rat assessed as reduction in blood glucose AUC at 0.1 mg/kg, po administered 1 hr prior to glucose challenge measured after 60 to 120 mins by oral glucose tolerance test relative to control; format: functional; parameters: scale not given: the % may be the effect or the level left; in short: as §4
[14] = Clearance in Sprague-Dawley rat at 1 mg/kg, iv by LC-MS/MS analysis; format: ADME, organism-based; parameters: dose 1 mg/kg, route intravenous; settings: in vivo; in short: as §3
[15] = AUC (0 to infinity) in Sprague-Dawley rat at 1 mg/kg, iv by LC-MS/MS analysis; format: ADME, organism-based; parameters: time infinity, dose 1 mg/kg, route intravenous; settings: plasma; in short: as §3
[16] = Half life in Sprague-Dawley rat at 1 mg/kg, iv by LC-MS/MS analysis; format: ADME, organism-based; parameters: dose 1 mg/kg, route intravenous; settings: in vivo; in short: as §3
[17] = Oral bioavailability in Sprague-Dawley rat at 1 mg/kg by LC-MS/MS analysis; format: ADME, organism-based; settings: in vivo; in short: as §3
[18] = Half life in Sprague-Dawley rat at 1 mg/kg, po by LC-MS/MS analysis; format: ADME, organism-based; parameters: dose 1 mg/kg, route oral; settings: in vivo; in short: as §3
[19] = AUC (0 to infinity) in Sprague-Dawley rat at 1 mg/kg, po by LC-MS/MS analysis; format: ADME, organism-based; parameters: time infinity, dose 1 mg/kg, route oral; settings: plasma; in short: as §3
[20] = Cmax in Sprague-Dawley rat at 1 mg/kg, po by LC-MS/MS analysis; format: ADME, organism-based; parameters: dose 1 mg/kg, route oral; settings: in vivo; in short: as §3
[21] = Tmax in Sprague-Dawley rat at 1 mg/kg, po by LC-MS/MS analysis; format: ADME, organism-based; parameters: dose 1 mg/kg, route oral; settings: in vivo; in short: as §3
[22] = target: T1, Sodium/glucose cotransporter 1 (Homo sapiens, UniProt P13866); assay: Inhibition of full length human SGLT1 assessed as methyl-alpha-D-[U-14C]glucopyranoside uptake after 2 hrs by cell-based topcount scintillation counting analysis
T1 sequence (P13866 whole entry): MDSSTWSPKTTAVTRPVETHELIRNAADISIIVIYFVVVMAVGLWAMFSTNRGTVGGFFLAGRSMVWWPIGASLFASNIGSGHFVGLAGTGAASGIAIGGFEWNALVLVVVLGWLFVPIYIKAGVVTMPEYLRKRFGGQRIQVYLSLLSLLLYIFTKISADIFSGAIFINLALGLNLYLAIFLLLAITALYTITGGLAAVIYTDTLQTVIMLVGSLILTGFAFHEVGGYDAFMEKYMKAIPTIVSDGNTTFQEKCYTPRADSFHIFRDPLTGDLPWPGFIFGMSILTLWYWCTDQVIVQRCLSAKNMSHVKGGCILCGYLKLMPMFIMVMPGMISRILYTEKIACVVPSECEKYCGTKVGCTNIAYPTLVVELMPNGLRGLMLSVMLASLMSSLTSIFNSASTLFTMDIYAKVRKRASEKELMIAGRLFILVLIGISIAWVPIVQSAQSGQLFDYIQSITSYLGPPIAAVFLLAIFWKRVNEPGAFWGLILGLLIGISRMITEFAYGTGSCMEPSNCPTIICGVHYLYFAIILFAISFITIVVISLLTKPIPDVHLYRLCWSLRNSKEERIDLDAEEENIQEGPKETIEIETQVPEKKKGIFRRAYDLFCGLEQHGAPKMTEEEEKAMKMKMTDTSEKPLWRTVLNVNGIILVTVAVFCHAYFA

[23] = target: T2, Sodium/glucose cotransporter 2 (Homo sapiens, UniProt P31639); assay: Inhibition of full length human SGLT2 assessed as methyl-alpha-D-[U-14C]glucopyranoside uptake after 1.5 hrs by cell-based topcount scintillation counting analysis
T2 sequence (P31639 whole entry): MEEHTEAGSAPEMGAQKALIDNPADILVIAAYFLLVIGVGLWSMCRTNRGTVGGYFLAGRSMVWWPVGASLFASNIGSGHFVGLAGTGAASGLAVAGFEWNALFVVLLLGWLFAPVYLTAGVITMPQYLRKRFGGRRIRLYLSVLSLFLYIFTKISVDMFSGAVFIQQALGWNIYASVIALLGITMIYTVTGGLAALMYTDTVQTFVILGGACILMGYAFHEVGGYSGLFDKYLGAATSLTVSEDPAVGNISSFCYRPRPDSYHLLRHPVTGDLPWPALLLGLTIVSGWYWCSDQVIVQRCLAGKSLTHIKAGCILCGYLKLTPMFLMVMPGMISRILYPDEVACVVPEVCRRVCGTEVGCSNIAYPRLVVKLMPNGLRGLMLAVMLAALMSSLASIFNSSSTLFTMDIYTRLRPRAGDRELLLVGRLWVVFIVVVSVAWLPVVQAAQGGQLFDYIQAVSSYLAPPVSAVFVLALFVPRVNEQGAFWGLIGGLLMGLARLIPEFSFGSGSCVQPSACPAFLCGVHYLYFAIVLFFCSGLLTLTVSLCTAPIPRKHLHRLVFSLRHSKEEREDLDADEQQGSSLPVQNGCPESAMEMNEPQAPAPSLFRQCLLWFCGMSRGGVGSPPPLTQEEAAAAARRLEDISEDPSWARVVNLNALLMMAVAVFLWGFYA

SMILES | Activity [1] | Activity [2] | Activity [3] | Activity [4] | Activity [5] | Activity [6] | AUC(0-inf) [7] | remaining at 120 h [8] | clearance [14] | AUC(0-inf) [15] | half-life [16] | bioavailability [17] | half-life [18] | AUC(0-inf) [19] | Cmax [20] | Tmax [21] | other results
[2H]C([2H])(c1ccc(OCC)cc1)c1cc([C@@H]2O[C@H](CO)[C@@H](O)[C@H](O)[C@H]2O)ccc1Cl | 10200 mg | 6830 mg | 3400 mg | 2220 mg | 2060 mg | 168 mg | 16100 ng·h/mL |  |  |  |  |  |  |  |  |  | 
[2H]C([2H])(c1ccc(OC([2H])([2H])C([2H])([2H])[2H])cc1)c1cc([C@@H]2O[C@H](CO)[C@@H](O)[C@H](O)[C@H]2O)ccc1Cl | 15400 mg | 11000 mg | 4360 mg | 2080 mg | 1940 mg | 137 mg | 22400 ng·h/mL |  |  |  |  |  |  |  |  |  | 
[2H]C([2H])([2H])Oc1ccc(Cc2cc([C@@H]3O[C@H](CO)[C@@H](O)[C@H](O)[C@H]3O)ccc2Cl)cc1 | 14700 mg | 11200 mg | 3480 mg | 2230 mg | 1980 mg | 251 mg | 7000 ng·h/mL | 87% | 12.7 mL/min/kg | 1330 ng·h/mL | 2.69 h | 76.3% | 3.5 h | 1020 ng·h/mL | 257 ng/mL | 1.56 h | Activity [9]: 5%; Activity [10]: 21.6%; Activity [11]: 26.7%; Activity [12]: 20.7%; Activity [13]: 18.6%; pIC50 [22]: 6.05; pIC50 [23]: 8.60
COc1ccc(Cc2cc([C@@H]3O[C@H](CO)[C@@H](O)[C@H](O)[C@H]3O)ccc2Cl)cc1 | 14500 mg | 10900 mg | 3620 mg | 1890 mg | 1660 mg | 233 mg | 5350 ng·h/mL | 73% | 14 mL/min/kg | 1220 ng·h/mL | 2.09 h | 77% | 3.23 h | 943 ng·h/mL | 165 ng/mL | 1.75 h | 
CCOc1ccc(Cc2cc([C@@H]3O[C@H](CO)[C@@H](O)[C@H](O)[C@H]3O)ccc2Cl)cc1 [DAPAGLIFLOZIN] |  |  |  |  |  |  | 11700 ng·h/mL | 43% |  |  |  |  |  |  |  |  | 
